Assays:
[1] = Prodrug activation in human plasma assessed as gemcitabine release at 1 ug/ml measured up to 4 hrs by LC-MS/MS analysis; type: cell-free
Summary of the method: (§1)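 Human plasma spiked with conjugate at 1 µg/mL. Triplicate 50 µL samples taken at 0, 0.08, 0.5, 1 and 4 h, mixed with 150 µL acetonitrile and stored at -80 °C. Intact conjugate and released gemcitabine followed.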

[2] = Prodrug activation in C57BL/6N mouse blood assessed as dFdU release at 10 mg/kg, ip measured after 1 hr by LC-MS/MS analysis; type: organism-based; conditions: in vivo
Summary of the method: (§2)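 Male C57BL/6N mice, 8-12 weeks old, fasted overnight (n = 5/group), given conjugate 10 mg/kg (6.3 µmol/kg) IP in saline. Serial tail bleeds of 10 µL at 0.25, 0.5, 1, 2, 4, 6 and 8 h into 0.1 M citric acid, pH 4.5. Stored at -80 °C, processed by protein precipitation and evaporation. Conjugate, gemcitabine and dFdU measured.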

[3] = Prodrug activation in C57BL/6N mouse blood assessed as gemcitabine release at 10 mg/kg, ip measured up to 8 hrs by LC-MS/MS analysis; type: organism-based; conditions: in vivo; summary of the method: as §2
MDA-MB-231 = assay: Antiproliferative activity against human MDA-MB-231 cells measured after 72 hrs by MTT assay; type: functional, cell-based; conditions: MDA-MB-231, 72 h
Summary of the method: (§3)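 Cells (RPMI for DU145, PC3, MDA-MB-231; DMEM for MCF7; 10% FBS, 37 °C, 5% CO₂) plated at 5 x 10³/well. After 24 h, medium replaced with compound at 10-40,000 nM for 72 h. MTT 0.3 mg/mL in PBS for 3 h, formazan dissolved in DMSO, OD at 570 nm with 690 nm reference. IC50 from four-parameter logistic fit; three experiments in triplicate.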

DU-145 = assay: Antiproliferative activity against human DU145 cells measured after 72 hrs by MTT assay; type: functional, cell-based; conditions: DU-145, 72 h; summary of the method: as §3
[4] = Prodrug activation in human DU145 cells assessed as dFdU release at 10 uM measured after 8 hrs by LC-MS/MS analysis; type: cell-based; conditions: du-145, 8 h
Summary of the method: (§4)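 DU145 cells seeded at 2 x 10⁶ cells/well and exposed to 10 µΜ compound for 1, 4 or 8 h. Medium removed, cells washed twice with ice-cold PBS, lysed in ice-cold MeCN-water (3:2) by scraping, then vortexed, sonicated and spun 3 min at 16,060 g. Conjugate, gemcitabine and dFdU quantified per 10⁶ cells.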

[5] = target: T1, Gonadotropin-releasing hormone receptor (Homo sapiens, UniProt P30968); assay: Displacement of [125I]-D-Tyr6-His5-GnRH from recombinant human GnRH receptor expressed in HEK293 cell membrane measured after 16 to 19 hrs by gamma counting method; type: cell membranes
T1 sequence (P30968 whole entry): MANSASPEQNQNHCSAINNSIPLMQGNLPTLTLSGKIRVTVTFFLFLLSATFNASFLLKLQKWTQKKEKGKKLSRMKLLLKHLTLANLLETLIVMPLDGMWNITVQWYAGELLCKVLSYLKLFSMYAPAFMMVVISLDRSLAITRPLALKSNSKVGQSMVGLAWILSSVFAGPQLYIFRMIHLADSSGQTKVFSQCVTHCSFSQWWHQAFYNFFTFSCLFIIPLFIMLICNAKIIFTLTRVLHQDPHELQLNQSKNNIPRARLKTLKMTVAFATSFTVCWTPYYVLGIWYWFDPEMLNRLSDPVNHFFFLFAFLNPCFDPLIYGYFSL
Summary of the method: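 Membranes from HEK 293 cells stably expressing human GnRH-R were incubated with 100,000-120,000 cpm [¹²⁵I]-D-Tyr⁶-His⁵-GnRH plus increasing conjugate concentrations. Buffer was 25 mM HEPES, 1 mM CaCl₂, 10 mM MgCl₂, 0.5% BSA, pH 7.4, final volume 0.2 mL, 4 °C for 16-19 h. Samples filtered on PEI-soaked GF/C, washed with ice-cold Tris-HCl and gamma counted. Nonspecific binding defined with 1000 nM triptorelin.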

PC-3 = assay: Antiproliferative activity against human PC3 cells measured after 72 hrs by MTT assay; type: functional, cell-based; conditions: PC-3, 72 h; summary of the method: as §3
[6] = Prodrug activation in human DU145 cells assessed as gemcitabine release at 10 uM measured after 8 hrs by LC-MS/MS analysis; type: cell-based; conditions: du-145, 8 h; summary of the method: as §4
MCF7 = assay: Antiproliferative activity against human MCF7 cells measured after 72 hrs by MTT assay; type: functional, cell-based; conditions: MCF7, 72 h; summary of the method: as §3
[7] = AUC (1 to 8 hrs) in human DU145 cells assessed per million cells at 10 uM by LC-MS/MS analysis; type: ADME, cell-based; parameters: time 1-8 hr, dose 10 uM; conditions: du-145, 10 µM; summary of the method: as §4
[8] = Prodrug activation in C57BL/6N mouse blood assessed as gemcitabine release at 10 mg/kg, ip measured after 30 mins by LC-MS/MS analysis; type: organism-based; conditions: in vivo, 0.5 h; summary of the method: as §2
[9] = Cmax in human DU145 cells assessed per million cells at 10 uM measured after 4 hrs by LC-MS/MS analysis; type: ADME, cell-based; parameters: dose 10 uM; conditions: du-145, 4 h; summary of the method: as §4
[10] = Stability of the compound in RPMI medium assessed as compound degradation at 1 uM measured <24 hrs by LC-MS/MS analysis; type: physicochemical; conditions: read-out: Drug degradation
Summary of the method: (§5)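 Conjugates at 1 µΜ incubated at 37 °C in RPMI with 10% FBS and 1% P/S. Triplicate samples taken at 0, 1, 2, 4, 8, 24, 48 and 72 h, mixed with initial mobile phase, stored at -80 °C. Analysed by LC-MS/MS.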

[11] = Stability of the compound in human plasma at 1 ug/ml measured up to 4 hrs by LC-MS/MS analysis; type: ADME, cell-free; summary of the method: as §1
[12] = Drug level in C57BL/6N mouse blood at 10 mg/kg, ip measured after 30 mins by LC-MS/MS analysis; type: ADME, organism-based; conditions: whole blood, read-out: Drug uptake; summary of the method: as §2
[13] = Drug level in C57BL/6N mouse blood at 10 mg/kg, ip measured after 15 mins by LC-MS/MS analysis; type: ADME, organism-based; conditions: whole blood, read-out: Drug uptake; summary of the method: as §2
[14] = Stability of the compound in RPMI medium at 1 uM measured after 72 hrs by LC-MS/MS analysis; type: physicochemical; summary of the method: as §5
[15] = Prodrug activation in C57BL/6N mouse blood assessed as dFdU release at 10 mg/kg, ip measured up to 8 hrs by LC-MS/MS analysis; type: organism-based; conditions: in vivo; summary of the method: as §2

CC(C)C[C@H](NC(=O)[C@@H](CCCCNC(=O)CCCCCNC(=O)CCC(=O)OC[C@H]1O[C@@H](n2ccc(N)nc2=O)C(F)(F)[C@@H]1O)NC(=O)[C@H](Cc1ccc(O)cc1)NC(=O)[C@H](CO)NC(=O)[C@H](Cc1c[nH]c2ccccc12)NC(=O)[C@H](Cc1cnc[nH]1)NC(=O)[C@@H]1CCC(=O)N1)C(=O)N[C@@H](CCCNC(=N)N)C(=O)N1CCC[C@H]1C(=O)NCC(N)=O
Drug metabolism [1]: Metabolite_Detected
Drug metabolism [2]: 500 ng/mL
Drug metabolism [3]: Metabolite_Detected
IC50 (MDA-MB-231): 2.39 µM
IC50 (DU-145): 0.684 µM
Drug metabolism [4]: Metabolite_Notdetected
IC50 [5]: 0.0024 µM
IC50 (PC-3): 0.937 µM
Drug metabolism [6]: Metabolite_Detected
IC50 (MCF7): 0.0555 µM
AUC [7]: 38.6 ng/10^6 cells × hr
Drug metabolism [8]: 300 ng/mL
Cmax [9]: 8 ng/10^6 cells
degraded at 24 h, 1 µM [10]: 100%
Stability [11]: Unstable

CC(C)C[C@H](NC(=O)[C@@H](CCCCN)NC(=O)[C@H](Cc1ccc(O)cc1)NC(=O)[C@H](CO)NC(=O)[C@H](Cc1c[nH]c2ccccc12)NC(=O)[C@H](Cc1cnc[nH]1)NC(=O)[C@@H]1CCC(=O)N1)C(=O)N[C@@H](CCCNC(=N)N)C(=O)N1CCC[C@H]1C(=O)NCC(N)=O
IC50 (MDA-MB-231): > 40 µM
IC50 (DU-145): > 40 µM
IC50 [5]: 0.0105 µM
IC50 (PC-3): > 40 µM
IC50 (MCF7): > 40 µM

CC(C)C[C@H](NC(=O)[C@@H](CCCCNC(=O)OC[C@H]1O[C@@H](n2ccc(N)nc2=O)C(F)(F)[C@@H]1O)NC(=O)[C@H](Cc1ccc(O)cc1)NC(=O)[C@H](CO)NC(=O)[C@H](Cc1c[nH]c2ccccc12)NC(=O)[C@H](Cc1cnc[nH]1)NC(=O)[C@@H]1CCC(=O)N1)C(=O)N[C@@H](CCCNC(=N)N)C(=O)N1CCC[C@H]1C(=O)NCC(N)=O
concentration at 0.5 h [12]: 4000 ng/mL
concentration at 0.25 h [13]: 4000 ng/mL
Stability [14]: Stable
Drug metabolism [1]: Metabolite_Notdetected
Drug metabolism [15]: Metabolite_Notdetected
IC50 (MDA-MB-231): > 40 µM
IC50 (DU-145): > 40 µM
Drug metabolism [4]: Metabolite_Notdetected
IC50 [5]: 0.00069 µM
IC50 (PC-3): > 40 µM
Drug metabolism [6]: Metabolite_Notdetected
IC50 (MCF7): 0.621 µM
AUC [7]: 62.8 ng/10^6 cells × hr
Stability [11]: Stable

Nc1ccn([C@@H]2O[C@H](CO)[C@@H](O)C2(F)F)c(=O)n1 [GEMCITABINE]
concentration at 0.5 h [12]: 3 ng/mL
IC50 (MDA-MB-231): 1.57 µM
IC50 (DU-145): 0.213 µM
IC50 (PC-3): 0.416 µM
IC50 (MCF7): 0.038 µM

CC(C)C[C@H](NC(=O)[C@@H](CCCCNC(=O)O[C@@H]1[C@@H](CO)O[C@@H](n2ccc(N)nc2=O)C1(F)F)NC(=O)[C@H](Cc1ccc(O)cc1)NC(=O)[C@H](CO)NC(=O)[C@H](Cc1c[nH]c2ccccc12)NC(=O)[C@H](Cc1cnc[nH]1)NC(=O)[C@@H]1CCC(=O)N1)C(=O)N[C@@H](CCCNC(=N)N)C(=O)N1CCC[C@H]1C(=O)NCC(N)=O
concentration at 0.5 h [12]: 5000 ng/mL
concentration at 0.25 h [13]: 4000 ng/mL
Stability [14]: Stable
Drug metabolism [1]: Metabolite_Notdetected
Drug metabolism [15]: Metabolite_Notdetected
IC50 (MDA-MB-231): > 40 µM
IC50 (DU-145): 9.76 µM
Drug metabolism [4]: Metabolite_Notdetected
IC50 [5]: 0.00011 µM
IC50 (PC-3): > 40 µM
Drug metabolism [6]: Metabolite_Notdetected
IC50 (MCF7): 0.449 µM
AUC [7]: 88.7 ng/10^6 cells × hr
Cmax [9]: 15 ng/10^6 cells in 4 h
Stability [11]: Stable

Source: ChEMBL document CHEMBL4400527, “Development of bioactive gemcitabine-D-Lys6-GnRH prodrugs with linker-controllable drug release rate and enhanced biopharmaceutical profile” (Eur J Med Chem, 2019)
